High-throughput results: PubChem BioAssay, several laboratories
ROMK primary = ROMK potassium channel modulators, primary screen, cell-based, thallium flux, MLSMR library; B-score at 10 µM; ATP-sensitive inward rectifier potassium channel 1 (Homo sapiens), P48048; AID 1918, 2009; Tet-inducible ROMK, thallium flux fluorescence; actives lie on both sides; 2% of 130,000 active;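 active = signal ratio slope over the read window, or its plate-corrected B-score, at least 3 SD from the plate mean, either direction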;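 note: B-score of the F/F0 ratio slope over 7 to 12 s after thallium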
ABCB1 inh = ABCB1 efflux pump inhibitors, primary screen, cell-based, multiplex, flow cytometry, ABCG2 counter-screen | ATP-dependent translocase ABCB1 (Homo sapiens), P08183 | CCRF-Adr cells, JC-1 efflux | inhibition, % at 6.6 µM | 0.067% of 190,000 active; in the data active = inhibition above about 40%;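 note: higher value means more JC-1 retained so stronger ABCB1 efflux block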
ABCG2 block = ABCG2 efflux pump inhibitors, primary screen, multiplex with ABCB1, IgMXP3 cells, flow cytometry; AID 1325, 2008; 0.1% of 190,000 active; inhibition, % at 6.6 µM; JC-1 efflux; Broad substrate specificity ATP-binding cassette transporter ABCG2 (Homo sapiens), Q9UNQ0;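 active = inhibition above 80%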
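Incubation: cells with compound and JC-1, 10 min at 25 °C, rotating, no wash / Test system: IgMXP3 (ABCG2) plus far-red-tagged CCRF-Adr (ABCB1) cells / Compound dosing: one concentration, 6.6 µM final / Also added: JC-1 fluorescent substrate / Evaluation: efflux inhibition in percent versus controls / Detection: flow cytometry, 530 nm JC-1 signal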
PMI activator = activators of human PMI, primary screen, biochemical, fluorescence intensity, near-Km mannose 6-phosphate. purified human PMI, coupled resazurin fluorescence, 20 min; hits give high values; 1 = vehicle control, 0 substrate-free wells. 0.005% of 190,000 active. Mannose-6-phosphate isomerase (Homo sapiens), P34949. activation factor at 20 µM;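 active = activation factor of 2 or more at 20 µM, relative to plate controls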
Target sequence (P34949 whole entry, looked up): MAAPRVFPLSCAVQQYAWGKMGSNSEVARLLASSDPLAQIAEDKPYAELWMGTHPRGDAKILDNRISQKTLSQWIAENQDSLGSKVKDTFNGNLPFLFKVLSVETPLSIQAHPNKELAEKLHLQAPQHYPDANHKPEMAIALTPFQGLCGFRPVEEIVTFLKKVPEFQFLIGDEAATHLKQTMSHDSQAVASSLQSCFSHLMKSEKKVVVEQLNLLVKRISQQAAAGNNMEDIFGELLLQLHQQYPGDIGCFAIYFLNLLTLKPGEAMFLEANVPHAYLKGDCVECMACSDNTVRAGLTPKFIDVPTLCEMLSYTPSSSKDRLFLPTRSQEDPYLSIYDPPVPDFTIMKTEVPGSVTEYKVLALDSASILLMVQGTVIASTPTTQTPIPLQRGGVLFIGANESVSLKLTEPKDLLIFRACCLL
KCC2 mod = KCC2 cotransporter modulators, thallium flux, primary screen, cell-based, HEK293 KCC2, FluoZin-2 fluorescence, MLSMR. 2.2% of 190,000 active. AID 1456, 2008. B-score of Tl+ flux slope (higher = more flux/activation; lower = inhibition) at 10 µM. KCC2 cells, thallium flux FluoZin-2 fluorescence;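 active = thallium flux slope and its plate-corrected score both differing from the plate sample mean at a set confidence after two filtering rounds, in either direction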;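 note: slope of fluorescence scaled to starting intensity during 10 to 20 s after thallium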
PMI act satM6P = human PMI activators, high substrate, primary screen, biochemical, fluorescence intensity, near-saturating mannose 6-phosphate | Mannose-6-phosphate isomerase (Homo sapiens), P34949 | coupled PMI enzyme assay, resazurin fluorescence, 20 min; hits give high values; 1 = untreated enzyme, 0 = substrate-free blank | activation factor at 20 µM | 0.34% of 190,000 active | AID 1216, 2008;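 active = activation factor of 2 or more at 20 µM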
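Test system: human PMI in coupled enzyme assay; Input: PMI at 15 ng/mL final; Medium: HEPES buffer, pH 7.4; Schedule: 20 min incubation at room temperature; Technique: resorufin fluorescence at Ex 544/Em 590 nm; Compound: 20 µM single dose; Probe or stimulus: Near-saturating mannose-6-phosphate, 1.0 mM.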
ROMK hit retest = ROMK channel modulator hit retest, confirmation, cell-based, thallium flux, duplicate, resupplied hits. normalized thallium flux (F/F0 slope) at 10 µM. shares compounds with ROMK primary. 54% of 3,000 active. fluorescence ratio; hits give low values;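 active = Flux at 10 µM at least 3 SD below or above vehicle control mean in one or both replicates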
A number is an active result; i = inactive; ? = inconclusive; nt = no result given. The list is not random: actives were taken first. Their share in the collection is about 3.3%.

SMILES	ROMK primary	ABCB1 inh	ABCG2 block	PMI activator	KCC2 mod	PMI act satM6P	ROMK hit retest
COc1ccc(Cn2nnnc2C(c2ccc(F)cc2)N2CCN(C3CCCC3)CC2)cc1 (configuration not stated)	-4.2	i	i	i	nt	i	0.053
Cc1cccc(OCCCN2CCCCCC2)c1	3.2	i	i	i	i	i	i
COc1ccc(/C=C/C2=Nc3ccccc3NC(C)(C)C2)cc1OC	-7.8	nt	nt	nt	i	nt	0.043
COc1ccccc1NC(=O)Cc1noc(CSc2nnc(C)n2C)n1	i	i	i	i	i	i	nt
COC(=O)c1ccc(=O)n(Cc2ccc3c(c2)OCO3)c1	i	i	i	i	i	i	nt
OC(CNCC1(N2CCCCC2)CCCCC1)COc1ccc(Cl)cc1Cl (configuration not stated)	-3.9	i	i	i	i	i	0.053
CCC(NC(=O)Nc1nnc(C(F)(F)F)s1)(C(F)(F)F)C(F)(F)F	-5.8	i	i	i	nt	i	0.062
CCc1cc2c(NCc3ccco3)ncnc2s1	-3.9	i	i	i	nt	i	i
Cc1cc(NC(=O)CSCC(=O)N(c2cccc(Cl)c2)C(C(=O)NC2CCCCC2)c2ccc(O)c(O)c2)no1 (configuration not stated)	-4.8	i	i	i	i	i	0.056
Clc1ccc(CN2CCC(c3nc4ccc(Cl)cc4[nH]3)CC2)cc1	nt	i	i	i	nt	i	0.063
O=C(O)c1cc(-c2ccco2)[nH]n1	nt	i	i	i	i	i	nt
C=CCNC(=S)NCCCCC1NC(=S)N(CC=C)C1=O (configuration not stated)	i	i	i	i	i	i	nt
COCC(=O)N(CCc1ccc(OC)c(OC)c1)Cc1cc2cc(C)ccc2nc1Cl	i	i	i	i	i	i	nt
Cn1c(=O)c(C(=O)CSc2nncs2)c(N)n(Cc2ccccc2)c1=O	i	i	i	i	i	i	nt
CN(C)c1cc(-c2ccc(Cl)cc2Cl)oc(=O)c1Cl	nt	nt	nt	nt	i	nt	nt
Cc1ccc(-c2cc(C(=O)Nc3ccccn3)c3ccccc3n2)o1	i	i	i	i	i	i	nt
O=C(CSc1nnc(Cn2c(=O)sc3ccccc32)n1CCc1ccccc1)N1CCCC1	nt	i	i	i	i	i	i
Cc1c(NC(=O)CSc2ccccc2F)c(=O)n(-c2ccccc2)n1C	-2.2	i	i	i	i	i	i
CCCOc1ccc(C(=O)CCC(=O)OCC(=O)N2CC(=O)Nc3ccccc32)cc1	i	i	i	i	i	i	nt
Cc1cc(-c2nn(-c3ccccc3F)cc2CN2CCC(O)CC2)c(C)s1	i	i	i	i	i	i	nt
Cc1c(Cl)cccc1NC(=O)CNC(=O)c1ccc(F)cc1	nt	i	i	i	i	i	?
CC(=O)CSc1nc2cc3c(cc2cc1C#N)OCCO3	-3.3	i	i	i	i	2	0.054
Cc1ccc(S(=O)(=O)N2CCC(NC(=O)c3cccc(C)c3)CC2)cc1	nt	i	i	i	nt	i	nt
